In assay [1] the test system is Trypanosoma cruzi. The assay is described as follows: Trypanocidal activity against Trypanosoma cruzi Y trypomastigotes infected in human HeLa cells at 4 degC after 18 hrs by hemocytometric analysis. In kind it is functional, organism-based.
In assay [2] the test system is Trypanosoma cruzi. The assay is described as follows: Trypanocidal activity against Trypanosoma cruzi Y trypomastigotes infected in human HeLa cells at 37 degC after 18 hrs by resazurin assay. In kind it is functional, organism-based. In a few lines:
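Tissue culture-derived trypomastigotes treated for 18 h at 37 °C. Read-out by fluorescence.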

Molecules are shown by their SMILES.

As to `O=C(Cn1ccnc1[N+](=O)[O-])NCc1ccccc1` [BENZNIDAZOLE], the IC50 in the assay on Trypanosoma cruzi [1] is ≥ 500 µM; with Trypanosoma cruzi [2], 25.6 µM.

The values above are taken from ChEMBL document CHEMBL2390912, “Aromatic glycosyl disulfide derivatives: evaluation of their inhibitory activities against Trypanosoma cruzi” (Bioorg Med Chem Lett, 2013).
